Results published in the M2OR odorant receptor database.

target: T1, OR2A1 (Homo sapiens) (UniProt Q8NGT9); conditions: stereoisomer not certain
T1 sequence (whole entry): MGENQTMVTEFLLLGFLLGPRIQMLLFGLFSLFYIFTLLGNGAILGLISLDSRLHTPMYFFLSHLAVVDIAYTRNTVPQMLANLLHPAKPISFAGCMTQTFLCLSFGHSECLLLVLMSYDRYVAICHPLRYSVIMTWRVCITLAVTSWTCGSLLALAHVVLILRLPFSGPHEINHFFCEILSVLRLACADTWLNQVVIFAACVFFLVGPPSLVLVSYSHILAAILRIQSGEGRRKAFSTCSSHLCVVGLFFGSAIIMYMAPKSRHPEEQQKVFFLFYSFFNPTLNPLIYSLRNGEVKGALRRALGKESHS
Summary of the method: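 Each entry records the cell line, G-protein, co-transfected protein and tags used. Methods varied with the source, often transient luciferase assays in mammalian cell lines. A receptor–molecule pair is called responsive (active) if the original authors judged its signal statistically different from baseline and non-responsive (inactive) otherwise.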

Odorant receptor agonist call, inactive:
CCCCCCCCCCCCO
CCCCCCCCCCCC(=O)O
CC(=O)O
CCCCCCCC(=O)OCC
CCCCCCCCCCCC(=O)OC
C=C(C)C1CC=C(C)CC1 (stereo not drawn)
CCCC(=O)CC
CC(C=O)Cc1ccc(C(C)(C)C)cc1 (stereo not drawn)
Cc1ccc(C(C)C)cc1
CCCO
CC(C)=CCCC(C)=CCCC(C)=CCO
CCCCCCCCCCCCCCCC(=O)OC
CCCCCCCCCC(=O)OCC
CCCCCCCC(=O)[O-].[H+]
CCCCCCCCCCCCCCCCCC(=O)[O-].[H+]
CCCCOCC(C)O (stereo not drawn)
COc1ccc2[nH]cc(CCNC(C)=O)c2c1
CCC(O)CC
CCCCCCCCCCCCCCCCCC(=O)OC
O=c1ccc2ccccc2o1
CCC(=O)O
CCCCCCCCCCCCCCCCCC(=O)OCC
CCCCCCCCCCCCCCC(=O)O
CCCCCCCCCCCCCC(=O)OC
CCC(C)CO (stereo not drawn)
CCCCCCCC(=O)OC
CCCCC(=O)C(C)=O
Cc1cccc(C)c1C
